According to ChEMBL document CHEMBL1144570, “C6-(N,N-butyl-methyl-heptanamide) derivatives of estrone and estradiol as inhibitors of type 1 17beta-hydroxysteroid dehydrogenase: Chemical synthesis and biological evaluation” (2007):
The source made the active and inactive calls. No cut-off for these calls is given here.

Key:
T47D [1] = experiment: Increase in cell growth of estrogen-starved ER expressing T47D cells at 0.01 uM relative to control after 10 days; type: functional, Homo sapiens
How it was run: (§1)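 Cells were moved to medium with insulin (50 ng/mL) and 5% dextran-coated charcoal-treated FBS to remove estrogens, then seeded at 3000 cells/well. After 48 h, inhibitor dilutions in growth medium were added, with medium replaced every 2 days. Cells were grown 10 days in triplicate. Growth was read with the CellTiter 96 AQueous assay and expressed as % of control (100%).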

[2] = target: T1, 17-beta-hydroxysteroid dehydrogenase type 1 (Homo sapiens) (UniProt P14061); experiment: Inhibition of 17beta-HSD1 over-expressed in homogenated HEK293 cells at 0.1 uM; type: cell-based
T1 sequence (whole entry): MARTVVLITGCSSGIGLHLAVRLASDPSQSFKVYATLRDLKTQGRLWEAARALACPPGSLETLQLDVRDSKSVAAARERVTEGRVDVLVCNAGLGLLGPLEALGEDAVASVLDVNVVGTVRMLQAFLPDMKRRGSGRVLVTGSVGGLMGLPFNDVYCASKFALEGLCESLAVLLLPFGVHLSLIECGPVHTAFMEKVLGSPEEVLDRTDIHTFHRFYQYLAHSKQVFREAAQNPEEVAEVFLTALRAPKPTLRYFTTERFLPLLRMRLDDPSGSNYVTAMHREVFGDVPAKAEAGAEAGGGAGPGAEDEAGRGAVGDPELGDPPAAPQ
How it was run: (§2)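 Homogenate of HEK-293 cells overexpressing type 1 17β-HSD. Reductive conversion of E1 (100 nM) to E2 with NADH cofactor. Percent inhibition from one run in triplicate, SD < ±5%.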

[3] = target: T1, 17-beta-hydroxysteroid dehydrogenase type 1 (Homo sapiens); experiment: Inhibition of 17beta-HSD1 over-expressed in intact HEK293 cells at 1 uM; type: cell-based
How it was run: (§3)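 Transfected HEK-293 cells expressing type 1 17β-HSD were plated at 5000 cells/well. Inhibitors were added in ethanol and incubated 24 h. [4-14C]-E1 (60 nM) was then added for 15 min. Labelled E1 and E2 were extracted from the medium and quantified. Values are the mean of five experiments in quadruplicate, SD < ±8%.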

T47D [4] = experiment: Increase in cell growth of estrogen-starved ER expressing T47D cells at 0.1 uM relative to control after 10 days; type: functional, Homo sapiens; how it was run: as §1
[5] = target: T2, Very-long-chain 3-oxoacyl-CoA reductase (Homo sapiens) (UniProt Q53GQ0); experiment: Inhibition of 17beta-HSD12 over-expressed in intact HEK293 cells at 1 uM; type: cell-based
T2 sequence (whole entry): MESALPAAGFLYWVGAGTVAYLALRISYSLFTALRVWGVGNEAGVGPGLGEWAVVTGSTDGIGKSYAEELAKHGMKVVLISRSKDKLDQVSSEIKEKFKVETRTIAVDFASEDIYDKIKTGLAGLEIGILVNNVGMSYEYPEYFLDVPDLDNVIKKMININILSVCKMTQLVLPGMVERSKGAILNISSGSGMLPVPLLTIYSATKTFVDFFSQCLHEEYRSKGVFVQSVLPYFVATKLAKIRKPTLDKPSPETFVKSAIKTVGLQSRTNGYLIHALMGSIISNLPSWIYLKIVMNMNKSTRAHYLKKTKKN
How it was run: (§4)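 Transfected HEK-293 cells expressing type 12 17β-HSD were plated at 1.5×10^5 cells/well. Inhibitor in ethanol plus [4-14C]-E1 (60 nM) were added in fresh medium for 24 h. E1 to E2 conversion was quantified after steroid extraction. Values are the mean of two experiments in triplicate, SD < ±5%.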

[6] = target: T1, 17-beta-hydroxysteroid dehydrogenase type 1 (Homo sapiens); experiment: Inhibition of 17beta-HSD1 over-expressed in intact HEK293 cells at 10 uM; type: cell-based; how it was run: as §3
[7] = target: T3, 3-keto-steroid reductase/17-beta-hydroxysteroid dehydrogenase 7 (Homo sapiens) (UniProt P56937); experiment: Inhibition of 17beta-HSD7 over-expressed in intact HEK293 cells at 10 uM; type: cell-based
T3 sequence (whole entry): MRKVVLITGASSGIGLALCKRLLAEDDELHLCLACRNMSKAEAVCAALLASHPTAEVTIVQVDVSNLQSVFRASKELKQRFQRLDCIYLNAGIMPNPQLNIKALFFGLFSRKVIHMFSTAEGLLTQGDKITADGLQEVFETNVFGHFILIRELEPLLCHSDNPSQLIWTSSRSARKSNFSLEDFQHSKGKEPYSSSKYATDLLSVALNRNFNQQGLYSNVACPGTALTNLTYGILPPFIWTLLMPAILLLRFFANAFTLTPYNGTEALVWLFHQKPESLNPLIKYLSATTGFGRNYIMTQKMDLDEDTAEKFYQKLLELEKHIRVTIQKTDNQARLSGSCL
How it was run: (§5)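 Intact transfected HEK-293 cells expressing type 7 17β-HSD. Inhibition of reductive conversion of E1 (60 nM) to E2. One run in triplicate, SD < ±5%.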

[8] = target: T1, 17-beta-hydroxysteroid dehydrogenase type 1 (Homo sapiens); experiment: Inhibition of 17beta-HSD1 over-expressed in intact T47D cells at 0.1 uM; type: cell-based
How it was run: (§6)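 Intact T-47D cells, which express endogenous type 1 17β-HSD, were seeded at 3×10^4 cells/well in proliferation assay medium. After 48 h, [4-14C]-E1 (60 nM) and inhibitor in ethanol (0.5% v/v) were added in fresh medium for 24 h. Labelled E1 and E2 were extracted and quantified. Values are the mean of two experiments in triplicate, SD < ±5%.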

[9] = target: T1, 17-beta-hydroxysteroid dehydrogenase type 1 (Homo sapiens); experiment: Inhibition of 17beta-HSD1 overexpressed in homogenated HEK293 cells at 1 uM; type: cell-based; how it was run: as §2
[10] = target: T3, 3-keto-steroid reductase/17-beta-hydroxysteroid dehydrogenase 7 (Homo sapiens); experiment: Inhibition of 17beta-HSD7 over-expressed in intact HEK293 cells at 1 uM; type: cell-based; how it was run: as §5
[11] = target: T2, Very-long-chain 3-oxoacyl-CoA reductase (Homo sapiens); experiment: Inhibition of 17beta-HSD12 over-expressed in intact HEK293 cells at 10 uM; type: cell-based; how it was run: as §4
[12] = target: T1, 17-beta-hydroxysteroid dehydrogenase type 1 (Homo sapiens); experiment: Inhibition of 17beta-HSD1 over-expressed in intact HEK293 cells at 0.1 uM; type: cell-based; how it was run: as §3
[13] = target: T1, 17-beta-hydroxysteroid dehydrogenase type 1 (Homo sapiens); experiment: Inhibition of 17beta-HSD1 over-expressed in intact T47D cells at 10 uM; type: cell-based; how it was run: as §6
T47D [14] = experiment: Increase in cell growth of estrogen-starved ER expressing T47D cells at 1 uM relative to control after 10 days; type: functional, cell-based; conditions: Homo sapiens; how it was run: as §1
[15] = target: T1, 17-beta-hydroxysteroid dehydrogenase type 1 (Homo sapiens); experiment: Inhibition of 17beta-HSD1 over-expressed in intact T47D cells at 1 uM; type: cell-based; how it was run: as §6
[16] = target: T1, 17-beta-hydroxysteroid dehydrogenase type 1 (Homo sapiens); experiment: Inhibition of 17beta-HSD1 over-expressed in intact HEK293 cells; type: cell-based
How it was run: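 Transfected HEK-293 cells overexpressing type 1 17β-HSD, plated at 5000 cells/well, given ethanolic inhibitor solutions and incubated 24 h. [4-14C]-E1 (60 nM) then added for 15 min. Labelled E1 and E2 extracted from medium and quantified, giving percent inhibition of E1→E2 reduction at 10, 1 and 0.1 μM. Mean of five experiments in quadruplicate.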

MCF7 [17] = experiment: Decrease in cell growth of estrogen-starved ER expressing MCF7 cells at 1 uM relative to control after 10 days; type: functional, cell-based; conditions: Homo sapiens; how it was run: as §1
MCF7 [18] = experiment: Increase in cell growth of estrogen-starved ER expressing MCF7 cells at 0.01 uM relative to control after 10 days; type: functional, Homo sapiens; how it was run: as §1
MCF7 [19] = experiment: Increase in cell growth of estrogen-starved ER expressing MCF7 cells at 1 uM relative to control after 10 days; type: functional, Homo sapiens; how it was run: as §1
T47D [20] = experiment: Effect on cell proliferation of estrogen-starved ER expressing T47D cells at 1 uM relative to control after 10 days; type: functional, cell-based; conditions: Homo sapiens; how it was run: as §1
T47D [21] = experiment: Decrease in cell growth of estrogen-starved ER expressing T47D cells after 10 days relative to control; type: functional, cell-based; conditions: Homo sapiens; how it was run: as §1
MCF7 [22] = experiment: Increase in cell growth of estrogen-starved ER expressing MCF7 cells at 10 nM relative to control after 10 days; type: functional, Homo sapiens; how it was run: as §1
T47D [23] = experiment: Increase in cell growth of estrogen-starved ER expressing T47D cells at 10 nM relative to control after 10 days; type: functional, Homo sapiens; how it was run: as §1

SMILES	inhibition [2] [%]	inhibition [3] [%]	inhibition [5] [%]	inhibition [6] [%]	inhibition [7] [%]	inhibition [8] [%]	inhibition [9] [%]	inhibition [10] [%]	inhibition [11] [%]	inhibition [12] [%]	inhibition [13] [%]	inhibition [15] [%]	Activity [16]	further results
CCCCN(C)C(=O)CCCCCS[C@@H]1C[C@@H]2[C@H](CC[C@]3(C)[C@@H](O)CC[C@@H]23)c2ccc(O)cc21	33	45	0	63	25	31	74	9	22	11	95	82	–	Activity (T47D [1]): 2.3; Activity (T47D [4]): 2.3; Activity (T47D [14]): Active
C[C@]12CC[C@@H]3c4ccc(O)cc4C=C[C@H]3[C@@H]1CC[C@@H]2O	–	–	–	–	–	–	–	–	–	–	–	–	inactive	–
CCCCN(C)C(=O)CCCCCC[C@H]1C[C@@H]2[C@H](CC[C@]3(C)C(=O)CC[C@@H]23)c2ccc(O)cc21	3	5	3	14	29	7	16	5	44	3	71	19	–	–
C[C@]12CC[C@@H]3c4ccc(O)cc4[C@H](O)C[C@H]3[C@@H]1CC[C@@H]2O	–	–	–	–	–	–	–	–	–	–	–	–	inactive	–
C[C@]12CC[C@@H]3c4ccc(O)cc4C(=O)C[C@H]3[C@@H]1CC[C@@H]2O	–	–	–	–	–	–	–	–	–	–	–	–	inactive	–
CCCCN(C)C(=O)CCCCCC[C@H]1C[C@@H]2[C@H](CC[C@]3(C)[C@@H](O)CC[C@@H]23)c2ccc(O)cc21	9	11	1	15	24	9	17	11	30	3	74	21	–	–
C[C@]12CC[C@@H]3c4ccc(O)cc4CC[C@H]3[C@@H]1CCC2=O	19	38	0	83	0	36	59	0	0	8	93	85	–	–
CCCCN(C)C(=O)CCCCCC[C@@H]1C[C@@H]2[C@H](CC[C@]3(C)C(=O)CC[C@@H]23)c2ccc(O)cc21	12	20	0	31	31	19	23	7	40	8	92	57	–	Activity (MCF7 [17]): Active
CCCCN(C)C(=O)CCCCCC[C@@H]1C[C@@H]2[C@H](CC[C@]3(C)[C@@H](O)CC[C@@H]23)c2cc(OC)c(O)cc21	–	15	0	28	17	11	–	0	22	13	81	32	–	Activity (T47D [1]): 2.3; Activity (MCF7 [18]): 1.7; Activity (MCF7 [19]): 1.1; Activity (T47D [20]): inactive
C[C@]12CC[C@H]3C(=CCc4cc(O)ccc43)[C@@H]1CC[C@@H]2O	–	–	–	–	–	–	–	–	–	–	–	–	inactive	–
CCCCN(C)C(=O)CCCCCC[C@@H]1C[C@@H]2[C@H](CC[C@]3(C)[C@@H](O)CC[C@@H]23)c2ccc(O)cc21	15	21	1	49	27	29	46	0	30	11	95	82	–	Activity (T47D [21]): Active
C[C@]12CC[C@@H]3c4ccc(O)cc4CC[C@H]3[C@@H]1CC[C@@H]2O [ESTRADIOL]	–	–	–	–	–	–	–	–	–	–	–	–	–	Activity (MCF7 [22]): 1.8; Activity (T47D [23]): 3
